Screening data as filed in PubChem.
Rows were chosen to be rich in hits. Some 3.5% of all compounds tested hit in one or more screens of this group.
MrgX1 agonist: agonists of human MrgX1 receptor, primary screen, HEK293 cells, Fluo-4 calcium flux; Fluo-4 calcium fluorescence, agonist mode; stronger effect = higher value; B-score at 10 µM; 310,000 tested, 0.44% active; AID 588627, 2011; Mas-related G-protein coupled receptor member X1 (Homo sapiens), Q96LB2;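 active = calcium response B-score plate-corrected fluorescence ratio at least 3 library SD, with starting fluorescence B-score inside 5 SD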
Target sequence (Q96LB2 whole entry, looked up): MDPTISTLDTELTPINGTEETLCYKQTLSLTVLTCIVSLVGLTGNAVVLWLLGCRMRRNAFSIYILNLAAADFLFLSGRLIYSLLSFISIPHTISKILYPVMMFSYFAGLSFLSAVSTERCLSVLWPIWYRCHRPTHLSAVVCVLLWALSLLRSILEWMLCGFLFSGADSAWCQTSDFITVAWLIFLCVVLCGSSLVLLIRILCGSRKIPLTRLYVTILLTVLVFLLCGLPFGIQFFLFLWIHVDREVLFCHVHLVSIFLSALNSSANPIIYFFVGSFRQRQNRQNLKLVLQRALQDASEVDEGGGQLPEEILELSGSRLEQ
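times = overnight plating, then 30 min 37 °C plus 30 min room-temperature dye loading | assay system = stable human MrgX1 HEK293 cell line | input = fifteen thousand cells per well | signal = kinetic calcium dye fluorescence, Fluo-4 NW | dosing = compound delivered in addition one of three | read-out = B-scored fluorescence response ratio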
MrgX1 PAM: positive allosteric modulators of MrgX1, primary screen, HEK293 cells, Fluo-4 calcium flux. Mas-related G-protein coupled receptor member X1 (Homo sapiens), Q96LB2. FDSS; stronger effect = higher value. B-score at 10 µM. 310,000 tested, 0.63% active. AID 588675, 2011;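 active = plate-corrected calcium response at least 3 library SD above typical, normal starting fluorescence, not activating the receptor alone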;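 also: compound read alongside a low EC10 to EC30 dose of BAM8-22 agonist; peak minus trough fluorescence over baseline measured at the second addition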
RGS4 act: RGS4 potentiators or activators, primary screen, cell-based, HEK293 M3R inducible RGS4, calcium flux. carbachol calcium flux Fluo4; stronger effect = lower value. B-score at 10 µM. 310,000 tested, 0.92% active. AID 463111, 2010;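 active = B-score of the integrated calcium signal more than 4 SD below the library mean, with starting fluorescence not abnormally high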;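 also: negative B-score means reduced calcium response which marks RGS4 activation or potentiation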
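test system = HEK293 cells with stable M3R and inducible RGS4 | schedule = recording 10 s baseline at 1 Hz, 100 s post-agonist | technique = Fluo4-AM (2 µM) calcium-flux fluorescence, kinetic read | measure = Agonist-evoked peak-minus-minimum fluorescence over baseline, integrated ratio, B score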
RGS4 inh: RGS4 inhibitors, primary screen, cell-based, HEK293 M3R inducible RGS4, calcium flux. Regulator of G-protein signaling 4 (Homo sapiens), P49798. Fluo-4 calcium flux; stronger effect = higher value; triggered by carbachol at its EC20. B-score at 10 µM. 310,000 tested, 0.45% active;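 active = B-score, a plate-corrected calcium signal, over three deviations above library mean, with baseline fluorescence within five deviations of library mean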;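 also: RGS4 expression induced by doxycycline in cells with stable M3 receptor; B-score is computed from the integrated fluorescence ratio over baseline after carbachol; higher B-score means a larger calcium signal and so more RGS4 inhibition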
Target sequence (P49798 whole entry, looked up): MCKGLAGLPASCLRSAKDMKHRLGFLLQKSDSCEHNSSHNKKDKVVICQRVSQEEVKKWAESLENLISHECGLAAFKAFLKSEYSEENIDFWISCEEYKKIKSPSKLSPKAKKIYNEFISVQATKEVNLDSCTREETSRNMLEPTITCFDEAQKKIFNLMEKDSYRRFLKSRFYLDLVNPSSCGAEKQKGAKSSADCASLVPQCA
MrgX1 antagonist: antagonists of human MrgX1 receptor, primary screen, HEK293 cells, Fluo-4 calcium flux | Mas-related G-protein coupled receptor member X1 (Homo sapiens), Q96LB2 | BAM8-22 antagonism; stronger effect = lower value | B-score at 10 µM | 310,000 tested, 1.3% active | AID 588676, 2011;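 active = calcium-response B-score plate-corrected more than 3 library SD below zero, starting fluorescence within 5 deviations, no agonist response on first addition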;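 also: peak minus trough fluorescence over baseline after final BAM8-22 challenge near maximal dose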
* marks the source's active call; other numbers are inactive results; i = inactive; / = no result shown; ! = a repeat was not active.

SMILES | MrgX1 agonist | MrgX1 PAM | RGS4 act | RGS4 inh | MrgX1 antagonist
OCc1nc2ccccc2n1Cc1c(F)cccc1Cl | i | i | i | i | i
CCCCC(=O)NCCc1cc2c(C)ccc(C)c2[nH]c1=O | i | i | i | i | i
O=[N+]([O-])c1c(Nc2ccccc2O)cc(Cl)c2nonc12 | i | i | i | i | -12*
COc1ccc(C(CNC(=O)C(=O)Nc2ccc3c(c2)OCO3)N2CCN(C)CC2)cc1 (centres undefined) | i | i | i | i | -6.2*
O=C(c1ccncc1)N1N=C(C2CCCCC2)CC1(O)C(F)(F)F (centres undefined) | i | i | -7.4* | i | i
CC(=O)c1cccc(S(=O)(=O)Nc2ccc(N3CCOCC3)cc2)c1 | i | i | i | i | i
COc1ccc(C(=O)N/N=C\c2coc3ccc(C)cc3c2=O)cc1 | i | i | i | i | i
CCCc1cc(C(=O)Nc2ccc(C(=O)c3ccccc3)cc2)n(C)n1 | i | i | i | i | i
O=C(Nc1nnc(SCC(=O)N2CCCC2)s1)C1CC(=O)N(c2ccc(F)cc2)C1 (centres undefined) | i | i | i | i | i
C/C(=N/NC(=O)c1ccc(C(C)(C)C)cc1)c1ccccn1 | i | i | i | 8.5* | i
CC(=O)c1cccc(S(=O)(=O)NCCC(=O)Nc2ccc(S(N)(=O)=O)cc2)c1 | i | i | i | i | i
Cn1cc(/C=C/C(=O)c2ccccc2)c2ccccc21 | i | i | i | i | i
Cc1ccc(/C=C/C2=Cc3c(sc(NC(=O)CSc4n[nH]c(N)n4)c3C#N)C(C)(C)C2)o1 | i | i | i | i | -5.4*
COCCCN(C(=O)c1ccccc1)c1nc(-c2ccc(OC)cc2)cs1 | i | i | i | i | i
COc1ccc(-c2csc(NC(=O)c3ccc(OCC(=O)N4CCOCC4)c(OC)c3)n2)cc1OC | i | i | -8.8* | i | i
Nc1ccc(-c2nc3ccc([N+](=O)[O-])cc3[nH]2)cc1 | i | i | i | i | i
Cc1ccc(NC(=O)CC(O)(C(F)(F)F)C(F)(F)F)cc1 | 48* | i | i | i | i
CCn1c(=NC(=O)c2ccc(S(=O)(=O)N(C)C)cc2)sc2cccc(OC)c21 | i | i | -7.2* | i | i
CCOc1ccc(-n2ccnc2SCC(=O)Nc2nnc(C)s2)cc1 | i | i | i | i | i
O=C(CCOc1ccccc1)Nc1ccccc1[N+](=O)[O-] | i | i | i | i | -5.4*
O=C(N/N=C/c1ccccc1C(=O)O)c1cccc(S(=O)(=O)Nc2cc(Cl)ccc2Cl)c1 | i | i | i | i | i
Cc1ccc(C)c(N(CC(=O)NCc2ccco2)C(=O)CNS(=O)(=O)c2ccc(F)cc2)c1 | i | i | i | i | i
CC(CNC(=O)CCC(=O)N1CCOc2ccccc21)c1ccccc1 (centres undefined) | i | i | i | i | i
Cc1ccc(S(=O)(=O)N(C)C)cc1NC(=O)CSc1ncc(C(F)(F)F)cc1Cl | i | i | i | i | i
CN(Cc1ccc(F)cc1)C(=O)c1sccc1-c1ccccc1 | i | i | -7.2* | i | i
SMILES | MrgX1 agonist | MrgX1 PAM | RGS4 act | RGS4 inh | MrgX1 antagonist
COc1ccc(-c2nc(-c3ccccc3)c(-c3cccs3)[nH]2)cc1OC | i | i | i | i | i
CC(=O)c1ccc(N/N=C(/C(N)=O)C2=NC(C)(C)Cc3ccccc32)cc1 | i | i | i | i | i
CCCc1nn2c(N)c(/C=C3\C=Nc4ccccc43)c(=O)nc2s1 | i | 16*! | i | i | i
Cc1c2ccccc2nc2c(F)c(N(C)C)c(F)c(F)c12 | i | i | i | i | -8.1*
S=C(NCCc1ccccc1)Nc1ccc(Cl)cc1 | i | i | i | i | i
CCOC(=O)N1CCN(S(=O)(=O)c2ccc(C(=O)N(CCCN(C)C)c3nc4c(F)cc(F)cc4s3)cc2)CC1 | i | i | i | i | -7.9*
O=C(N/N=C/c1ccccc1F)c1cccc(NC(=O)c2ccccc2Cl)c1 | i | 8.4* | i | i | i
O=c1c(-c2ccc(O)cc2)coc2cc(O)ccc12 | i | i | i | i | -7.8*
Fc1ccccc1COc1ccc(Br)cc1CNCc1ccncc1 | i | i | -9.6* | i | i
CCOC(=O)C1CCCN(C(=O)C(C)Oc2ccc(Cl)cc2Cl)C1 (centres undefined) | i | i | i | i | i
C/C(=N/O)c1no[n+]([O-])c1/C(C)=N\O | i | i | i | i | i
CS(=O)(=O)c1nc(-c2ccco2)cc(C(F)(F)F)n1 | i | i | -7* | i | i
CCC1=NN2C(=N)/C(=C\c3ccc(OCCOc4ccc(NC(C)=O)cc4)cc3)C(=O)N=C2S1 | i | 11* | i | i | i
CCOC(=O)C1=NN(C(=O)Cc2ccccc2)C(O)(c2ccc(Cl)cc2)C1 (centres undefined) | i | i | i | i | i
Cn1c(=O)c(=O)n(C)c2cc(S(=O)(=O)N3CCC(Cc4ccccc4)CC3)ccc21 | i | i | i | i | i
NS(=O)(=O)c1ccc(N2N=C(c3ccccc3)CC2c2cccc(F)c2)cc1 (centres undefined) | i | i | i | i | i
COc1cc(C(=O)COC(=O)c2cc([N+](=O)[O-])ccc2N2CCOCC2)ccc1OC(F)F | i | i | i | i | -6.2*
CCN(CC)S(=O)(=O)c1ccc(C(=O)OCC(=O)N2CCN(C(=O)c3ccco3)CC2)cc1 | i | i | i | i | i
O=C(Oc1ccc2ccccc2c1)c1cncc(Br)c1 | i | i | i | i | i
CCOc1ccc2nc(NCCNC(=O)C(C)C)c(C)cc2c1 | i | i | -7.4* | i | i
CC(C)=CCC/C(C)=C/CN(CC(C)O)CC(C)O (centres undefined) | i | i | i | i | i
COc1cccc(N/C(N)=N/c2nc(CSc3ccccn3)cc(=O)[nH]2)c1 | i | i | i | i | i
COc1cc(OC)cc(-c2nnc(Sc3ccc(C=O)cc3[N+](=O)[O-])o2)c1 | i | i | i | 7.2* | -4.5*
